The values below come from publication PMC8713577 (ACS infectious diseases, 2021).

Data set [1] relates to six clinical isolates of E. faecium (VRE). Nature of the data set: MIC against clinical isolates of E. faecium. The format is cell-based, Enterococcus faecium. To be noted: for activity against VRE clinical isolates: E. faecium clinical isolates with high levels of vancomycin resistance.
The subject of data set [2] is S. aureus (FA-32X-B). Nature of the data set: Neutropenic thigh infection burden study, FA-resistant strain. The format is in vivo, CD-1 mice. To be noted: 50 mg/kg IP at 1, 2, 3 h postinfection, 8 h postinfection.
Data set [3] concerns S. aureus ATCC 29213. Nature of the data set: MIC, CLSI broth microdilution. To be noted: for antibacterial activity relative to FA: S. aureus ATCC 29213, MIC; for MIC fold worse than FA: S. aureus ATCC 29213. The format is cell-based, Staphylococcus aureus. Put shortly: (§1)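 Broth microdilution followed CLSI, in cation-adjusted Mueller-Hinton broth in round-bottom wells, run in biological triplicate. Reference strains came from ATCC.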
Background: Dilution methods test growth across graded concentrations, often in twofold steps.

Data set [4] concerns clinical isolates of S. aureus / staphylococci resistant to FA. The settings on record: cited from earlier work.
Data set [5] has as its system E. faecium ATCC 19434. Nature of the data set: MIC against sensitive E. faecium. The data set is classed as cell-based, Enterococcus faecium. The procedure, abridged: as §1
Data set [6] relates to S. aureus strains in the United States. The settings on record: analysis conducted in 2011; cited from earlier work.
The conditions of data set [7]: human, in vivo; cited from earlier work.
The test system of data set [8] is human foreskin fibroblast-1 cells (HFF-1). Nature of the data set: Cell viability, Alamar Blue, 72 h. The format is cell-based. The procedure, abridged: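 HFF-1 fibroblasts were grown in DMEM with 15% fetal bovine serum, 100 μg/mL penicillin and 100 μg/mL streptomycin at 37 °C under 5% CO2. Cells were harvested, seeded and left to adhere. They were exposed to compounds in DMSO (1% final) for 72 h, and viability was then read by Alamar Blue. Raptinal (20 μM) served as the dead control.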

The conditions of data set [9]: mouse, in vivo.
Data set [10] has as its system 29 clinical isolates of S. aureus. The experiment in a line: MIC against multidrug-resistant clinical isolates of S. aureus. The format is cell-based, Staphylococcus aureus. The settings on record: 29 multidrug-resistant clinical isolates.
Data set [11] has as its system S. aureus. The experiment in a line: MIC shift in 50% human serum. The data set is classed as cell-based, Staphylococcus aureus. Put shortly:
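The CLSI broth microdilution MIC in cation-adjusted Mueller-Hinton broth was repeated against S. aureus with 50% human serum (ultrafiltrate, 30K Dalton membrane-filtered, unspecified gender) in the medium. Testing was in biological triplicate.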

Data set [12] deals with S. aureus ATCC 29213. Nature of the data set: Resistance frequency, large inoculum method. The format is cell-based, Staphylococcus aureus. To be noted: 2, 4, 8, 16, 32X the MIC.
A short description of data set [13]: Mouse maximum tolerated dose / tolerability.
Data set [14] concerns S. aureus ATCC BAA-1721. The experiment in a line: MIC against S. aureus strain harboring the fusC gene. The settings on record: S. aureus ATCC BAA-1721, fusC gene. The data set is classed as cell-based, Staphylococcus aureus.
Data set [15] has as its system strains of S. aureus ATCC 29213 resistant to FA-CP. The experiment in a line: MIC against FA-CP-resistant mutant strains. The format is cell-based, Staphylococcus aureus.
Data set [16] deals with FA-resistant strains of S. aureus ATCC 29213. The data set is classed as cell-based, Staphylococcus aureus.

The structures appear in SMILES notation. pIC50: −log10 of the molar value. ≈ marks a conversion by molar mass, not a printed value. Like-named read-outs stand apart in the source and are kept apart here.

In the case of `CC(=O)O[C@H]1C[C@@]2(C)[C@@H](C[C@@H](O)[C@H]3[C@@]4(C)CC[C@@H](O)[C@@H](C)[C@@H]4CC[C@@]32C)/C1=C(\CCC=C(C)C)C(=O)O` [FA, Fusidic acid, reference compound], the “activity against VRE clinical isolates” value in data set [1] is listed as “retained potent activity”. The “bacterial burden in thigh” value in data set [2] was “no efficacy”. Moreover, the MIC (commonly the lowest concentration found to suppress growth) in [3] (Staphylococcus aureus, ATCC29213) was 0.125 µg/mL (≈ 0.242 µM); in [4] (S. aureus clinical strains with EF-G L461K mutation), above 256 µg/mL; in [4] (five S. aureus clinical isolates with EF-G V90I, H457Q, L461K, A655V) it was above 256 µg/mL; in data set [5] (Enterococcus faecium, ATCC19434), 2 µg/mL (≈ 3.87 µM). Also, the “increase in MIC upon resistance” value in [4] (L461K mutation) is above 2048 fold. In addition, the results for the MIC range in data set [4] (staphylococcal clinical isolates that carry the fusC gene) and in data set [4] (strains that possess the fusB gene) were 2 to 64 µg/mL and 4 to 1024 µg/mL, respectively. The “S. aureus strains susceptible to FA” value in data set [6] was 99.7%. In addition, the Cmax result in [7] is listed as “greater than 130 μg/mL”. For the same compound, the half-life – broadly, the time needed for the level to fall by half in the phase considered – in data set [7] is 10 to 14 h. Further, the negative-log IC50 (pIC50) – broadly, the negative decadic logarithm of the IC50, by convention in mol/L – in data set [8] (Homo sapiens, HFF-1, 72 h) is below 4.30. Besides, the “tolerability in mice, multiple doses” value in data set [9] is “well tolerated”. In addition, the “activity against clinical isolates of S. aureus” value in data set [10] was “no cross-resistance with vancomycin and retained potent activity”.
`CC(=O)OC1CC2(C)C(CC(O)C3C4(C)CCC(O)C(C)C4CCC32C)C1=C(CCC=C1CCCCC1)C(=O)O` (stereo not shown) [compound 26] showed an MIC in [3] (S. aureus ATCC 29213, CLSI) of 0.125 µg/mL (≈ 0.225 µM). The “antibacterial activity relative to FA” value in data set [3] was “equipotent activity to FA”. The “shift in MIC in 50% human serum compared to FA” value in data set [11] is listed as “very similar”. In data set [12], the “resistance frequency relative to FA” value is on record as “only displayed an improvement at 32X the MIC”. Besides, the pIC50 in data set [8] (HFF-1 cells, 72 h) is below 4.30.
For `CC(=O)O[C@H]1C[C@@]2(C)[C@@H](C[C@@H](O)[C@H]3[C@@]4(C)CC[C@@H](O)[C@@H](C)[C@@H]4CC[C@@]32C)/C1=C(\CCC=C1CCOCC1)C(=O)O` [compound 27], in that order: 0.125 µg/mL (≈ 0.224 µM), “equipotent activity to FA”, “very similar”, “worse resistance frequency relative to FA” and below 4.30.
As for `CN[C@H](CC(C)C)C(=O)N[C@H]1C(=O)N[C@@H](CC(N)=O)C(=O)N[C@H]2C(=O)N[C@H]3C(=O)N[C@H](C(=O)N[C@H](C(=O)O)c4cc(O)cc(O)c4-c4cc3ccc4O)[C@H](O)c3ccc(c(Cl)c3)Oc3cc2cc(c3O[C@@H]2O[C@H](CO)[C@@H](O)[C@H](O)[C@H]2O[C@H]2C[C@](C)(N)[C@H](O)[C@H](C)O2)Oc2ccc(cc2Cl)[C@H]1O` [vancomycin], in data set [1], the MIC amounted to 512 µg/mL (≈ 353 µM).
Consider `CC(=O)OC1CC2(C)C(CC(O)C3C4(C)CCC(=O)C(C)C4CCC32C)C1=C(CCC=C(C)C)C(=O)O` (stereo not shown) [compound 5], for which the “MIC fold worse than FA” value in data set [3] is 4–8 fold.
The same measure, in the same setting: for `CC(=O)OC1CC2(C)C(CC(=O)C3C4(C)CCC(O)C(C)C4CCC32C)C1=C(CCC=C(C)C)C(=O)O` (stereo not shown) [compound 10] the value was 4–8 fold.
On to `CC(=O)OC1CC2(C)C(CC(O)C3C4(C)CCC(O)C(C)C4CCC32C)C1=C(CCC=C1CCCC1)C(=O)O` (stereo not shown) [FA-CP], for which the “activity against VRE clinical isolates” value in [1] is “retained potent activity”. Further, in data set [2], the “bacterial burden in thigh” value was “reductions in bacterial burden”. Moreover, the MIC in [3] (S. aureus ATCC 29213, CLSI) was determined as 0.125 µg/mL (≈ 0.23 µM); in data set [14], 8 µg/mL (≈ 14.7 µM); in data set [5] (sensitive strain E. faecium ATCC 19434) it was 2 µg/mL (≈ 3.68 µM); in [16] (FA-resistant strain FA-4X-A, EF-G T385N), 2 µg/mL (≈ 3.68 µM); in [16] (FA-resistant strain FA-4X-B, EF-G T385N), 2 µg/mL (≈ 3.68 µM); in [16] (FA-resistant strain FA-8X-A, EF-G T385N), 2 µg/mL (≈ 3.68 µM). Besides, the MIC in [16] (FA-resistant strain FA-8X-B, EF-G R464L) is 8 µg/mL (≈ 14.7 µM); in [16] (FA-resistant strain FA-16X-A, EF-G H457Y), 64 µg/mL (≈ 118 µM); in [16] (FA-resistant strain FA-32X-A, EF-G F88L) it was 128 µg/mL (≈ 236 µM); in [16] (FA-resistant strain FA-32X-B, EF-G P406L), 4 µg/mL (≈ 7.37 µM); in [16] (FA-resistant strain FA-32X-C, EF-G H457L) it was 128 µg/mL (≈ 236 µM); in [16] (FA-resistant strain FA-32X-D, EF-G T436I), 2 µg/mL (≈ 3.68 µM). Moreover, the MIC in [16] (FA-resistant strain FA-32X-E, EF-G H457N) turned out to be 128 µg/mL (≈ 236 µM); in data set [16] (FA-resistant strain FA-32X-F, EF-G D434N), 32 µg/mL (≈ 59 µM). In addition, in data set [3], the “antibacterial activity relative to FA” value is recorded as “equipotent activity to FA”. The “shift in MIC in 50% human serum compared to FA” value in data set [11] is given as “very similar”. The “tolerability in mice, multiple doses” value in data set [13] (50 mg/kg, intraperitoneal injection, once-a-day for 4 days) is “well tolerated”. The “tolerability in mice, single dose” value in [13] (single dose of 50 mg/kg, IP) is on record as “well tolerated”. In addition, the “resistance frequency relative to FA” value in data set [12] is “modest improvement in resistance frequency at 2 and 32X the MIC”. For the same compound, the “fold increase in MIC from wild-type (WT) S. aureus” value in data set [15] (highest MIC of colonies generated from FA-CP) is 512 fold. Further, the “highest MIC observed for colonies generated from FA-CP” value in data set [15] (resistance mutants generated at 32X the MIC) is 64 µg/mL. Also, the “MIC for FA-CP” value in [15] (strain FA-CP-32X-1, EF-G H457Y) is 32 µg/mL; in data set [15] (strain FA-CP-32X-2, EF-G H457Y), 64 µg/mL; in [15] (strain FA-CP-32X-3, EF-G H457Y), 64 µg/mL; in data set [15] (strain FA-CP-32X-4, EF-G H457Y) it was 32 µg/mL; in [15] (strain FA-CP-32X-5, EF-G H457Y), 64 µg/mL; in data set [15] (strain FA-CP-32X-6, EF-G H457Y), 64 µg/mL. Besides, the “MIC for FA-CP” value in data set [15] (strain FA-CP-32X-7, EF-G H457Y) was 64 µg/mL; in data set [15] (strain FA-CP-32X-8, EF-G H457Y) it was 64 µg/mL; in [15] (strain FA-CP-32X-9, EF-G H457Y), 32 µg/mL; in data set [15] (strain FA-CP-32X-10, EF-G D434N), 32 µg/mL; in [15] (strain FA-CP-32X-11, EF-G H457Y), 32 µg/mL; in [15] (strain FA-CP-32X-12, EF-G D434N) it was 32 µg/mL. Further, the “MIC for FA-CP” value in data set [15] (strain FA-CP-32X-13, EF-G H457Y) amounted to 64 µg/mL; in data set [15] (strain FA-CP-32X-14, EF-G H457Y), 32 µg/mL; in data set [15] (strain FA-CP-32X-15, EF-G H457Y), 64 µg/mL; in data set [15] (strain FA-CP-32X-16, EF-G F88L), 64 µg/mL; in [15] (strain FA-CP-32X-17, EF-G F88L) it was 64 µg/mL; in data set [15] (strain FA-CP-32X-18, EF-G H457Y), 64 µg/mL. Moreover, the “MIC for FA-CP” value in data set [15] (strain FA-CP-32X-19, EF-G H457Y) was 32 µg/mL; in data set [15] (strain FA-CP-32X-20, EF-G H457Y), 32 µg/mL. Moreover, the pIC50 in data set [8] (HFF-1 cells, 72 h) was below 4.30. Also, the “activity against clinical isolates of S. aureus” value in data set [10] is “no cross-resistance with vancomycin and retained potent activity”. For the same compound, the “improvement in activity against FA-resistant strains relative to FA” value in data set [16] (11 FA-resistant strains) is reported as 2–8 fold.
For the compound `CC(=O)O[C@H]1C[C@@]2(C)[C@@H](C[C@@H](O)[C@H]3[C@@]4(C)CC[C@@H](O)[C@@H](C)[C@@H]4CC[C@@]32C)/C1=C(\CCC=C(C)C)C(=O)O` [sodium fusidate], the “tolerability in mice, single dose” value in data set [9] (ip, 50 mg/kg) is reported as “well tolerated”.
As to `CC(=O)OC1CC2(C)C(CC(O)C3C4(C)CCC(O)C(C)C4CCC32C)C1C(CCCC(C)C)C(=O)O` (stereo not shown) [compound 28], in [3], the “antibacterial activity relative to FA” value is reported as “modest decreases in potency relative to FA”.
